From ChEMBL document CHEMBL5512625, “Design, synthesis, and biological evaluation of first-in-class indomethacin-based PROTACs degrading SARS-CoV-2 main protease and with broad-spectrum antiviral activity” (Eur J Med Chem, 2024)
Converted amounts (≈) assume the structure as drawn. The source made the active and inactive calls. The calls are words filed in the database; no cut-off is given here.

Assays:
[1] = Cytotoxicity against African green monkey Vero cells assessed as reduction in cell viability incubated for 72 hrs by MTT assay; format: toxicity, cell-based; conditions: chlorocebus sabaeus
SARS-CoV-2 [2] = experiment: Antiviral activity against SARS CoV-2 NL/2020 infected in African green monkey Vero E6 cells incubated for 3 days by plaque reduction assay; format: functional, organism-based; conditions: Severe acute respiratory syndrome coronavirus 2, NL/2020, Vero C1008, 72 h
SARS-CoV-2 [3] = experiment: Antiviral activity against SARS CoV-2 infected in African green monkey Vero E6 cells assessed as reduction in viral replication by plaque reduction assay; format: functional, organism-based; conditions: Severe acute respiratory syndrome coronavirus 2
[4] = Kinetic solubility in universal buffer incubated for 90 mins by microplate shaker method; format: physicochemical; conditions: for solubility kinetic at 1.5 h: universal buffer, read-out: Kinetic_solubility; for Kinetic_solubility: buffer, 1.5 h, BLD = below limit of detection
Summary of the method: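 Universal buffer (45 mM each ethanolamine, NaH2PO4 and sodium acetate) at pH 7.4; compound at 100 µM final, 5% DMSO. Shaken 90 min at 25 °C, vacuum-filtered, filtrate diluted with ACN/DMSO. UV absorbance at λmax quantified against an external calibration curve (3.13–100 µM); result corrected by ×1.25.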

[5] = Cytotoxicity against human MRC5 cells assessed as reduction in cell viability incubated for 72 hrs by MTT assay; format: toxicity, cell-based
Human coronavirus 229E = experiment: Antiviral activity against HCoV-229E infected in human MRC5 cells incubated for 3 days by plaque reduction assay; format: functional, organism-based; conditions: MRC5, 72 h
Human coronavirus OC43 = experiment: Antiviral activity against HCoV-OC43 infected in human MRC5 cells incubated for 3 days by plaque reduction assay; format: functional, organism-based; conditions: Betacoronavirus 1, MRC5, 72 h
[6] = target: Replicase polyprotein 1ab (Severe acute respiratory syndrome coronavirus 2, UniProt P0DTD1); experiment: Binding affinity to NT650-labeled recombinant SARS CoV-2 MPro assessed as protein stability by measuring dissociation constant by MST analysis
[7] = Cytotoxicity against human Calu-3 cells incubated for 72 hrs by MTT assay; format: toxicity, cell-based
SARS-CoV-2 [8] = experiment: Antiviral activity against SARS CoV-2 infected in human Calu-3 cells measured after 36 hrs; format: functional, organism-based; conditions: Severe acute respiratory syndrome coronavirus 2, Calu-3, 36 h
HEK-293T = experiment: Downregulation of PGES-2 level in HEK293T cells at 25 uM incubated for 2 to 8 hrs by Western blot analysis; format: functional, cell-based; conditions: Homo sapiens, time 2-8 hrs
Summary of the method: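 Uninfected 293T cells treated at 25 µM or with 0.1% DMSO and harvested at several times after treatment. Western blot with anti-PGES-2 antibody; β-actin as loading control.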

[9] = Metabolic stability in human liver microsomes assessed as half life measured upto 60 mins by LC/MS-MS analysis; format: ADME, Microsome
Summary of the method: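 Compound at 10 µM (0.1% DMSO) pre-incubated 5 min at 37 °C with human liver microsomes (0.5 mg/mL, 10-donor pool) in 0.1 M phosphate pH 7.4. Reaction started with 1 mM NADPH. Samples at 0, 5, 15, 30 and 60 min, quenched in cold acetonitrile with labetalol, analysed by LC-MS/MS; n=3.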

[10] = target: von Hippel-Lindau disease tumor suppressor-SARS-Cov-2 polyprotein (Severe acute respiratory syndrome coronavirus 2, UniProt P40337+P0DTD1); experiment: PROTAC activity at human VHL/virus-expressed MPro in human Calu-3 cells infected with SARS CoV-2 assessed as protein degradation incubated for 48 hrs by Western blot analysis; format: cell-based
Vero C1008 [11] = experiment: Downregulation of PGES-2 level in African green monkey Vero E6 cells infected with SARS CoV-2 at 25 uM pre-infected for 90 mins followed by removal of viral inoculum and subsequent addition of compound measured after 24 hrs post-infection; format: functional, cell-based; conditions: Chlorocebus sabaeus, time 1350.0 min
MRC5 [12] = experiment: Downregulation of PGES-2 level in human MRC5 cells infected with HCoV-229E at 25 uM pre-infected for 90 mins followed by removal of viral inoculum and subsequent addition of compound measured after 24 hrs post-infection; format: functional, cell-based; conditions: time 1350.0 min
MRC5 [13] = experiment: Downregulation of PGES-2 level in human MRC5 cells infected with HCoV-OC43 at 25 uM pre-infected for 90 mins followed by removal of viral inoculum and subsequent addition of compound measured after 48 hrs post-infection; format: functional, cell-based; conditions: time 2790.0 min
Summary of the method: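 MRC-5 cells infected with HCoV-OC43 for 90 min at 37 °C; inoculum removed, then treated at 25 µM or with 0.1% DMSO. Whole-cell lysates collected 48 h p.i. and blotted for PGES-2, normalised to β-actin.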

[14] = Chemical stability of compound in DMEM at pH 7.4 assessed as compound remaining at 1 uM measured after 24 hrs by LC-MS analysis; format: physicochemical; conditions: read-out: Stability
Summary of the method: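 Compound at 1 and 10 µM (0.1% DMSO) incubated at 37 °C in DMEM pH 7.4 with 10% FBS and penicillin/streptomycin. Samples at 0 and 24 h, quenched in cold acetonitrile with labetalol internal standard, analysed by LC-MS/MS; duplicates.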

[15] = Cytotoxicity against African green monkey Vero cells; format: toxicity, cell-based; conditions: chlorocebus sabaeus
SARS-CoV-2 [16] = experiment: Antiviral activity against SARS CoV-2 NL/2020; format: functional, organism-based; conditions: Severe acute respiratory syndrome coronavirus 2, NL/2020
Vero C1008 [17] = experiment: Cytotoxicity against African green monkey Vero E6 cells assessed as reduction in cell viability incubated for 72 hrs by Alamar blue assay; format: toxicity, cell-based; conditions: chlorocebus sabaeus, vero c1008, 72 h

von Hippel-Lindau disease tumor suppressor-SARS-Cov-2 polyprotein, sequence (P40337 whole entry, other chains not shown): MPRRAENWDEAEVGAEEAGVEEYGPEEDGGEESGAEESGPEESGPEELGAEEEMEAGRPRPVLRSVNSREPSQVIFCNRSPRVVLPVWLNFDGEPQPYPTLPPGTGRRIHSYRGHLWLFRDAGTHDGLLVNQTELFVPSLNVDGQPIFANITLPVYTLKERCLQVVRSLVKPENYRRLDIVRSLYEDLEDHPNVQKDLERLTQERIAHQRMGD

Q: For `COc1ccc2c(c1)c(CC(=O)NCCCCCCCCCCNc1cc3c(cc1F)C(=O)N(C1CCC(=O)NC1=O)C3=O)c(C)n2C(=O)c1ccc(Cl)cc1` (stereo not drawn), which CC50 at 72 h [1] is on record?
A: > 125 µM

Q: What about the EC50 (SARS-CoV-2 [2]) of the same compound?
A: > 25 µM

Q: Which Activity (SARS-CoV-2 [3]) does the source give for `COc1ccc2c(c1)c(CC(=O)NCCN1CCN(C(=O)CCC(=O)N[C@H](C(=O)N3C[C@@H](O)C[C@H]3C(=O)N[C@@H](C)c3ccc(-c4scnc4C)cc3)C(C)(C)C)CC1)c(C)n2C(=O)c1ccc(Cl)cc1` here?
A: inactive

Q: Which solubility kinetic at 1.5 h [4] does the source give for `COc1ccc2c(c1)c(CC(=O)NCCN1CCN(CCOCCOCC(=O)N[C@H](C(=O)N3C[C@H](O)C[C@H]3C(=O)N[C@@H](C)c3ccc(-c4scnc4C)cc3)C(C)(C)C)CC1)c(C)n2C(=O)c1ccc(Cl)cc1` here?
A: 26 µM (≈ 27.1 µg/mL)

Q: And the CC50 at 72 h [5]?
A: 12.3 µM

Q: And the CC50 at 72 h [1]?
A: > 125 µM

Q: And the EC50 (SARS-CoV-2 [2])?
A: > 25 µM

Q: Which solubility kinetic at 1.5 h [4] does the source give for `COc1ccc2c(c1)c(CC(=O)NCCCN1CCN(CCCNC(=O)CCC(=O)N[C@H](C(=O)N3C[C@H](O)C[C@H]3C(=O)N[C@@H](C)c3ccc(-c4scnc4C)cc3)C(C)(C)C)CC1)c(C)n2C(=O)c1ccc(Cl)cc1` here?
A: 9.4 µM (≈ 10 µg/mL)

Q: And the CC50 at 72 h [5]?
A: > 125 µM

Q: And the CC50 at 72 h [1]?
A: > 125 µM

Q: And the EC50 (SARS-CoV-2 [2])?
A: > 25 µM

Q: What about the EC50 (Human coronavirus 229E) of the same compound?
A: > 25 µM

Q: And the EC50 (Human coronavirus OC43)?
A: 16 µM

Q: What does the source list for `COc1ccc2c(c1)c(CC(=O)NCCCCNc1cc3c(cc1F)C(=O)N(C1CCC(=O)NC1=O)C3=O)c(C)n2C(=O)c1ccc(Cl)cc1` (stereo not drawn)?
A: CC50 at 72 h [1]: > 125 µM; EC50 (SARS-CoV-2 [2]): > 25 µM

Q: For `COc1ccc2c(c1)c(CC(=O)O)c(C)n2C(=O)c1ccc(Cl)cc1` [INDOMETHACIN], which Kd [6] is on record?
A: 129 µM

Q: With `COc1ccc2c(c1)c(CC(=O)N1CCN(CCCCCC(=O)N[C@H](C(=O)N3C[C@H](O)C[C@H]3C(=O)N[C@@H](C)c3ccc(-c4scnc4C)cc3)C(C)(C)C)CC1)c(C)n2C(=O)c1ccc(Cl)cc1` as the compound, how does the Kinetic_solubility [4] read?
A: Bld

Q: What about the CC50 at 72 h [5] of the same compound?
A: 20 µM

Q: What about the CC50 at 72 h [1] of the same compound?
A: > 125 µM

Q: What about the EC50 (SARS-CoV-2 [2]) of the same compound?
A: > 25 µM

Q: With `COc1ccc2c(c1)c(CC(=O)N1CCN(CC(=O)N[C@H](C(=O)N3C[C@H](O)C[C@H]3C(=O)N[C@@H](C)c3ccc(-c4scnc4C)cc3)C(C)(C)C)CC1)c(C)n2C(=O)c1ccc(Cl)cc1` as the compound, how does the Kinetic_solubility [4] read?
A: Bld

Q: And the CC50 at 72 h [5]?
A: > 125 µM

Q: And the CC50 at 72 h [7]?
A: > 125 µM

Q: And the EC50 (SARS-CoV-2 [8])?
A: 890 nM

Q: And the CC50 at 72 h [1]?
A: > 125 µM

Q: And the Activity (HEK-293T)?
A: inactive

Q: And the EC50 (SARS-CoV-2 [2])?
A: 10.8 µM

Q: What about the half-life [9] of the same compound?
A: > 60 min

Q: What about the EC50 (Human coronavirus 229E) of the same compound?
A: 6.5 µM

Q: What about the EC50 (Human coronavirus OC43) of the same compound?
A: 1.6 µM

Q: And the DC50 [10]?
A: 1340 nM

Q: What about the Activity (Vero C1008 [11]) of the same compound?
A: inactive

Q: And the Activity (MRC5 [12])?
A: inactive

Q: What about the Activity (MRC5 [13]) of the same compound?
A: inactive

Q: And the remaining at 24 h, 1 µM [14]?
A: > 70%

Q: For `COc1ccc2c(c1)c(CC(=O)NCCN1CCN(C(=O)CCC(=O)N[C@H](C(=O)N3C[C@H](O)C[C@H]3C(=O)N[C@@H](C)c3ccc(-c4scnc4C)cc3)C(C)(C)C)CC1)c(C)n2C(=O)c1ccc(Cl)cc1`, which solubility kinetic at 1.5 h [4] is on record?
A: 6 µM (≈ 5.97 µg/mL)

Q: And the CC50 at 72 h [1]?
A: > 250 µM

Q: What about the Activity (HEK-293T) of the same compound?
A: inactive

Q: What about the half-life [9] of the same compound?
A: > 60 min

Q: And the Activity (Vero C1008 [11])?
A: inactive

Q: What about the Activity (MRC5 [12]) of the same compound?
A: inactive

Q: What about the Activity (MRC5 [13]) of the same compound?
A: inactive

Q: What about the remaining at 24 h, 1 µM [14] of the same compound?
A: > 70%

Q: For `COc1ccc2c(c1)c(CC(=O)NCCCCCCNc1cc3c(cc1F)C(=O)N(C1CCC(=O)NC1=O)C3=O)c(C)n2C(=O)c1ccc(Cl)cc1` (stereo not drawn), which CC50 at 72 h [1] is on record?
A: > 125 µM

Q: And the EC50 (SARS-CoV-2 [2])?
A: > 25 µM

Q: Which results are given for `CC(C)(C)NC(=O)N[C@H](C(=O)N1C[C@H]2[C@@H]([C@H]1C(=O)NC(CC1CCC1)C(=O)C(N)=O)C2(C)C)C(C)(C)C` (stereo partly drawn) [BOCEPREVIR]?
A: CC50 [15]: > 500 µM; EC50 (SARS-CoV-2 [16]): 22 µM

Q: With `COc1ccc2c(c1)c(CC(=O)N1CCN(CC(=O)N[C@H](C(=O)N3C[C@@H](O)C[C@H]3C(=O)N[C@@H](C)c3ccc(-c4scnc4C)cc3)C(C)(C)C)CC1)c(C)n2C(=O)c1ccc(Cl)cc1` as the compound, how does the Activity (Vero C1008 [17]) read?
A: Toxic

Q: Which Kinetic_solubility [4] does the source give for `COc1ccc2c(c1)c(CC(=O)NCCCCCCC(=O)N[C@H](C(=O)N1C[C@H](O)C[C@H]1C(=O)N[C@@H](C)c1ccc(-c3scnc3C)cc1)C(C)(C)C)c(C)n2C(=O)c1ccc(Cl)cc1` here?
A: Bld

Q: And the CC50 at 72 h [5]?
A: > 250 µM

Q: And the CC50 at 72 h [1]?
A: > 200 µM

Q: What about the Activity (HEK-293T) of the same compound?
A: inactive

Q: What about the Activity (Vero C1008 [11]) of the same compound?
A: inactive

Q: And the Activity (MRC5 [12])?
A: inactive

Q: What about the Activity (MRC5 [13]) of the same compound?
A: inactive

Q: With `COc1ccc2c(c1)c(CC(=O)N1CCN(CCC(=O)N[C@H](C(=O)N3C[C@H](O)C[C@H]3C(=O)N[C@@H](C)c3ccc(-c4scnc4C)cc3)C(C)(C)C)CC1)c(C)n2C(=O)c1ccc(Cl)cc1` as the compound, how does the Kinetic_solubility [4] read?
A: Bld

Q: What about the CC50 at 72 h [5] of the same compound?
A: 13.5 µM

Q: And the CC50 at 72 h [1]?
A: > 125 µM

Q: What about the EC50 (SARS-CoV-2 [2]) of the same compound?
A: > 25 µM

Q: Which solubility kinetic at 1.5 h [4] does the source give for `COc1ccc2c(c1)c(CC(=O)N1CCN(CCOCCOCC(=O)N[C@H](C(=O)N3C[C@H](O)C[C@H]3C(=O)N[C@@H](C)c3ccc(-c4scnc4C)cc3)C(C)(C)C)CC1)c(C)n2C(=O)c1ccc(Cl)cc1` here?
A: 7.7 µM (≈ 7.69 µg/mL)

Q: And the CC50 at 72 h [5]?
A: 22 µM

Q: And the CC50 at 72 h [1]?
A: > 125 µM

Q: What about the EC50 (SARS-CoV-2 [2]) of the same compound?
A: > 25 µM
